Test results published in ChEMBL document CHEMBL1138564, “Microwave-induced synthesis and anti-microbial activities of 7,10,11,12-tetrahydrobenzo[c]acridin-8(9H)-one derivatives” (2009).
≈ marks a conversion by molar mass, not a printed value. Calls of active or inactive are those of the source. The rule behind the calls is not given here.

What was measured:
[1] = system: Aliivibrio fischeri; test: Antimicrobial activity against Vibrio fischeri NCIM 2154 at 1000 ug/disk after 24 hrs by disk diffusion method; type: functional; details: NCIM 2154, 24 h, read-out: DIZ
Method in brief: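 Disc diffusion. 100 µl of bacterial suspension at 10⁸ CFU/ml was spread on Mueller–Hinton agar. Discs loaded with test compound dissolved in DMSO were placed on the lawn, with a DMSO-only disc as negative control. Plates were incubated at 37 °C for 24 h, and the inhibition zone diameter was measured.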

[2] = system: Rhodococcus corynebacterioides; test: Antimicrobial activity against Corynebacterium rubrum NCIM 2252 after 24 hrs by serial dilution method; type: functional; details: Rhodococcoides corynebacterioides, NCIM 2252, 24 h
Method in brief: (§1)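 Broth dilution MIC in nutrient broth, run only for organisms found sensitive in disc diffusion. Compounds are two-fold serially diluted in 1 ml sterile broth per tube, spanning 3.9 to 1000. Inoculated tubes are incubated at 37 °C for 24 h.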

[3] = system: Salmonella typhimurium; test: Antimicrobial activity against Salmonella Typhimurium NCIM 2501 after 24 hrs by serial dilution method; type: functional, Salmonella enterica subsp. enterica serovar Typhimurium; details: Salmonella enterica, NCIM 2501, 24 h
[4] = system: Bacillus subtilis; test: Antimicrobial activity against Bacillus subtilis NCIM 2063 after 24 hrs by serial dilution method; type: functional; details: NCIM 2063, 24 h; method in brief: as §1
[5] = system: Bacillus cereus; test: Antimicrobial activity against Bacillus cereus NCIM 2155 after 24 hrs by serial dilution method; type: functional; details: NCIM 2155, 24 h; method in brief: as §1
[6] = system: Klebsiella aerogenes; test: Antimicrobial activity against Klebsiella aerogenes NCIM 2239 after 24 hrs by serial dilution method; type: functional; details: NCIM 2239, 24 h; method in brief: as §1
[7] = system: Aspergillus niger; test: Antimicrobial activity against Aspergillus niger NCIM 902 at 500 ug/disk after 72 hrs by disk diffusion method; type: functional; details: NCIM 1196, 72 h, in the assay text read “NCIM 1196” for “NCIM 902”, read-out: DIZ
Method in brief: (§2)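 Disc diffusion on Sabouraud's dextrose agar. 100 µl of fungal suspension at 10⁶ CFU/ml is spread on the plate. Discs carry test compounds at two loadings in DMSO; DMSO alone is the negative control. Clotrimazole disc is the positive reference. Plates are incubated at 27 °C for 72 h, and the zone of inhibition diameter is measured.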

[8] = system: Aspergillus parasiticus; test: Antimicrobial activity against Aspergillus parasiticus NCIM 904 at 500 ug/disk after 72 hrs by disk diffusion method; type: functional; details: NCIM 904, 72 h, read-out: DIZ; method in brief: as §2
[9] = system: Aspergillus niger; test: Antimicrobial activity against Aspergillus niger NCIM 902 at 1000 ug/disk after 72 hrs by disk diffusion method; type: functional; details: NCIM 1196, 72 h, in the assay text read “NCIM 1196” for “NCIM 902”, read-out: DIZ; method in brief: as §2
[10] = system: Lipomyces lipofer; test: Antimicrobial activity against Lipomyces lipofer NCIM 3252 at 500 ug/disk after 72 hrs by disk diffusion method; type: functional; details: for zone of inhibition at 500 µg/disc: NCIM 3252, 72 h, read-out: DIZ; method in brief: as §2
[11] = system: Escherichia coli; test: Antimicrobial activity against Escherichia coli NCIM 2065 at 500 ug/disk after 24 hrs by disk diffusion method; type: functional; details: NCIM 2065, 24 h, read-out: DIZ
Method in brief: (§3)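 Disc diffusion on Mueller–Hinton agar. 100 µl of bacterial suspension at 10⁸ CFU/ml is spread on the plate. Discs carry test compounds at two loadings, dissolved in DMSO; DMSO alone serves as negative control. Ofloxacin disc is the positive reference. Plates are incubated at 37 °C for 24 h, and the inhibition zone diameter is measured.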

[12] = system: Staphylococcus; test: Antimicrobial activity against Staphylococcus albus NCIM 2178 after 24 hrs by serial dilution method; type: functional; details: NCIM 2178, 24 h
[13] = system: Trichoderma viride; test: Antimicrobial activity against Trichoderma viride NCIM 1195 at 500 ug/disk after 72 hrs by disk diffusion method; type: functional; details: for zone of inhibition at 500 µg/disc: NCIM 1195, 72 h, read-out: DIZ
Method in brief: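 Fungal disc diffusion. 100 µl of suspension at 10⁶ CFU/ml was spread on Sabouraud's dextrose agar. Discs carrying test compound in DMSO were applied, with a DMSO-only disc as negative control. Plates were incubated at 27 °C for 72 h, and the zone of inhibition diameter was measured.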

[14] = system: Penicillium chrysogenum; test: Antimicrobial activity against Penicillium chrysogenum NCIM 707 at 1000 ug/disk after 72 hrs by disk diffusion method; type: functional; details: NCIM 707, 72 h, read-out: DIZ; method in brief: as §2
[15] = system: Lipomyces lipofer; test: Antimicrobial activity against Lipomyces lipofer NCIM 3252 after 72 hrs by serial dilution method; type: functional; details: NCIM 3252, 72 h
Method in brief: (§4)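 MIC by broth dilution in Sabouraud's dextrose broth, only for fungi sensitive in disc diffusion. Two-fold serial dilutions of compounds are made in 1 ml broth per tube, range 3.9 to 1000. Inoculated tubes are incubated at 27 °C for 72 h.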

[16] = system: Aspergillus niger; test: Antimicrobial activity against Aspergillus niger NCIM 902 after 72 hrs by serial dilution method; type: functional; details: NCIM 1196, 72 h, in the assay text read “NCIM 1196” for “NCIM 902”; method in brief: as §4
[17] = system: Aspergillus fumigatus; test: Antimicrobial activity against Aspergillus fumigatus NCIM 902 at 1000 ug/disk after 72 hrs by disk diffusion method; type: functional; method in brief: as §2
[18] = system: Proteus vulgaris; test: Antimicrobial activity against Proteus vulgaris NCIM 2027 after 24 hrs by serial dilution method; type: functional; details: NCIM 2027, 24 h; method in brief: as §1
[19] = system: Klebsiella aerogenes; test: Antimicrobial activity against Klebsiella aerogenes NCIM 2239 at 1000 ug/disk after 24 hrs by disk diffusion method; type: functional; details: NCIM 2239, 24 h, read-out: DIZ; method in brief: as §3
[20] = system: Pseudomonas aeruginosa; test: Antimicrobial activity against Pseudomonas aeruginosa NCIM 2200 after 24 hrs by serial dilution method; type: functional; details: NCIM 2200, 24 h; method in brief: as §1
[21] = system: Penicillium chrysogenum; test: Antimicrobial activity against Penicillium chrysogenum NCIM 707 after 72 hrs by serial dilution method; type: functional; details: NCIM 707, 72 h; method in brief: as §4
[22] = system: Aspergillus fumigatus; test: Antimicrobial activity against Aspergillus fumigatus NCIM 902 after 72 hrs by serial dilution method; type: functional; details: NCIM 902, 72 h; method in brief: as §4

MIC [2] [µg/mL]	MIC [3] [µg/mL]	MIC [4] [µg/mL]	MIC [5] [µg/mL]	MIC [6] [µg/mL]	MIC [12] [µg/mL]	MIC [15] [µg/mL]	MIC [16] [µg/mL]	MIC [18] [µg/mL]	MIC [20] [µg/mL]	MIC [21] [µg/mL]	Structure (SMILES)	zone of inhibition at 1000 µg/disc [1] [mm]	zone of inhibition at 500 µg/disc [7] [mm]	zone of inhibition at 500 µg/disc [8] [mm]	zone of inhibition at 1000 µg/disc [9] [mm]	zone of inhibition at 500 µg/disc [10] [mm]	zone of inhibition at 500 µg/disc [11] [mm]	zone of inhibition at 500 µg/disc [13] [mm]	zone of inhibition at 1000 µg/disc [14] [mm]	zone of inhibition at 1000 µg/disc [19] [mm]	further results
62.5 (≈ 169 µM)	31.2 (≈ 84.4 µM)	62.5 (≈ 169 µM)	31.2 (≈ 84.4 µM)	31.2 (≈ 84.4 µM)	125 (≈ 338 µM)	62.5 (≈ 169 µM)	62.5 (≈ 169 µM)	125 (≈ 338 µM)	62.5 (≈ 169 µM)	125 (≈ 338 µM)	CC1(C)CC(=O)C2=C(C1)Nc1c(ccc3ccccc13)C2c1ccc(O)cc1 (stereo not drawn)	9	8	12	10	7	7	10	9	12	diameter of the inhibition zone (DIZ) [17]: inactive
125 (≈ 347 µM)	62.5 (≈ 174 µM)	31.2 (≈ 86.7 µM)	15.6 (≈ 43.4 µM)	125 (≈ 347 µM)	62.5 (≈ 174 µM)	125 (≈ 347 µM)	62.5 (≈ 174 µM)	125 (≈ 347 µM)	62.5 (≈ 174 µM)	125 (≈ 347 µM)	O=C1CCCC2=C1C(c1ccc(Cl)cc1)c1ccc3ccccc3c1N2 (stereo not drawn)	9	8	10	8	–	7	–	8	9	diameter of the inhibition zone (DIZ) [10]: inactive; diameter of the inhibition zone (DIZ) [13]: inactive; MIC [22]: 62.5 µg/mL (≈ 174 µM); zone of inhibition at 1000 µg/disc ([17]; NCIM 902, 72 h, read-out: DIZ): 10 mm
125 (≈ 366 µM)	125 (≈ 366 µM)	31.2 (≈ 91.4 µM)	–	62.5 (≈ 183 µM)	62.5 (≈ 183 µM)	62.5 (≈ 183 µM)	62.5 (≈ 183 µM)	125 (≈ 366 µM)	125 (≈ 366 µM)	125 (≈ 366 µM)	O=C1CCCC2=C1C(c1ccc(O)cc1)c1ccc3ccccc3c1N2 (stereo not drawn)	9	9	12	9	10	7	10	10	10	diameter of the inhibition zone (DIZ) [17]: inactive
